The structures appear in SMILES notation. “And” between values parts separate entries of the source, which are not always exact repeats. Equal values may be shown once. Square brackets hold non-standard residues; d marks the D form. Peptide text beside a SMILES is read from it. * marks the point of attachment. Bmt = C/C=C/C[C@@H](C)[C@@H](O)[C@H](N)C(=O)O; Decanoyl = CCCCCCCCCC(=O)*; Leu(ol) = CC(C)C[C@H](N)CO; Aib = CC(C)(N)C(=O)O

Data set [1] is described as follows: Cytotoxicity against HUVEC assessed as reduction in cell viability incubated for 72 hrs by CellTiter-Glo luminescent cell viability assay. Format: toxicity, cell-based. The settings on record: human, HUVEC cells. The essentials: (§1)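 HUVECs (primary, limited passages) were kept in medium 200PRF with low serum growth supplement. HeLa and MCF-7 were kept in MEM with Earle's salts, L-glutamine, 10% FBS and 1% pen/strep. Cells were seeded at 5000 (HUVEC), 2000 (HeLa) or 3000 (MCF-7) per well and treated after 18 h for 72 h (final DMSO ≤0.1%). Viability read by ATP luminescence, vehicle = 100%; EC50 derived.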
On the technique in general: Cellular ATP, detected with luciferase, serves as a proxy for viable cell number.

The next data set concerns HeLa. As to the kind of experiment: Cytotoxicity against human HeLa cells assessed as reduction in cell viability incubated for 72 hrs by CellTiter-Glo luminescent cell viability assay. Format: functional, cell-based. In outline:
as §1

In another data set the test system is Enterococcus faecium. As to the kind of experiment: Antibacterial activity against Enterococcus faecium ATCC BAA-2317 assessed as inhibition of bacterial growth. Format: functional. The essentials:
(§2)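 Strains grown in ATCC-recommended media in culture tubes at 37 °C with shaking at 225 rpm for 3–8 h, back-diluted to about 10^6 cfu/mL, and incubated in triplicate in 384-well plates with a dilution series of test agent. DMSO vehicle served as negative control; linezolid (E. faecium) and ampicillin (S. aureus) were positive controls. MIC recorded.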

For the next data set, the system named is MCF7. The experiment in a line: Cytotoxicity against human MCF7 cells assessed as reduction in cell viability incubated for 72 hrs by CellTiter-Glo luminescent cell viability assay. Format: functional, cell-based. The note with it: MCF7, 72 h. The essentials:
as §1

Another data set deals with Staphylococcus aureus. As to the kind of experiment: Antibacterial activity against Staphylococcus aureus ATCC 25923 assessed as inhibition of bacterial growth. Format: functional. The essentials:
as §2

As for `C/C=C/C[C@@H](C)[C@@H](O)[C@H](NC(=O)[C@@H]1CCCN1C(=O)C(C)(C)NC(=O)CCCCCCCCC)C(=O)NC(C)(C)C(=O)N[C@@H](CCC(N)=O)C(=O)N[C@@H](CCC(N)=O)C(=O)NC(C)(C)C(=O)NC(C)(C)C(=O)N[C@@H](CCC(N)=O)C(=O)N[C@H](C(=O)N[C@H](CO)CC(C)C)C(C)C` (Decanoyl-[Aib]P[Bmt][Aib]QQ[Aib][Aib]QV[Leu(ol)]), the EC50 at 72 h in data set [1] amounted to 8 µM. Moreover, the EC50 in the data set with HeLa was 30 µM; with MCF7, 107 µM. In addition, the MIC was 22 µg/mL and 16 µM in the data set on Enterococcus faecium; 11 µg/mL and 8 µM with Staphylococcus aureus.

As to `CC(=O)NC[C@H]1CN(c2ccc(N3CCOCC3)c(F)c2)C(=O)O1` [LINEZOLID], in the data set on Enterococcus faecium, the MIC was 30 µg/mL and 89 µM.

For orientation: EC50 means the midpoint of the concentration-response curve. Usually MIC stands for the smallest concentration in the dilution series that meets the test's criterion for growth inhibition.

Values taken from ChEMBL document CHEMBL5120853, “Tolypocladamide H and the Proposed Tolypocladamide NRPS in Tolypocladium Species” (J Nat Prod, 2022).
